Activity calls are given as the source filed them. The rule behind the calls is not given here.
How the values were obtained:
BXPC-3 [1] = test: Induction of apoptosis in human BXPC-3 cells assessed as increase in caspase 3/7 activation at 128 uM incubated for 72 hrs by laser scanning imaging analysis; format: functional, cell-based
In short: (§1)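 BxPC3 (5 × 10^3/well) or GL261-Luc (3 × 10^3/well) were dosed 24 h after seeding for 72 h (0.1% DMSO final). CellEvent caspase-3/7 reagent was added for 1 h at 37 °C and whole-well fluorescence imaged (Ex 488/Em 520 nm). Cells were then fixed, permeabilised, blocked and stained with CellTag 700 (Ex 685/Em 720 nm) for cell number. Signal per cell is given as fold over control. ≥3 experiments, ≥4 replicates.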

GL261 [2] = test: Antiproliferative activity against mouse GL261 cells transfected with luciferase gene assessed as reduction in cell index at 128 uM incubated for 72 hrs by xCELLigence real time cell analyser method; format: functional, cell-based
In short: (§2)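 Real-time impedance: cells seeded on E16 plates (BxPC3 5 × 10^3/well; GL261-Luc and primary astrocytes 3 × 10^3/well), treated after 24 h in DMEM/10% FBS with 0.1% DMSO final. Cell index read hourly for 72 h and normalised to control (100% viability). At least three independent experiments, duplicates each; mean ± S.D.; ANOVA with Dunnett's test.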

Astrocyte [3] = test: Cytotoxicity against mouse astrocyte cells assessed as reduction in cell viability at 128 uM incubated for 72 hrs by CyQUANT assay; format: toxicity, cell-based
In short: (§3)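 BxPC3 (5 × 10^3/well) or primary astrocytes (3 × 10^3/well) were dosed 24 h after plating, in supplemented DMEM with 0.1% DMSO final, for 72 h. Stained 1 h at 37 °C with CyQUANT Direct nucleic acid stain plus background suppressor in HBSS. Whole-well fluorescence imaged (Ex 488/Em 520 nm) and normalised to control. ≥3 experiments, ≥4 replicates.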

BXPC-3 [4] = test: Antiproliferative activity against human BXPC-3 cells assessed as reduction in cell index at 128 uM incubated for 72 hrs by xCELLigence real time cell analyser method; format: functional, cell-based; in short: as §2
GL261 [5] = test: Antiproliferative activity against mouse GL261 cells transfected with luciferase gene assessed as reduction in ATP release at 128 uM incubated for 72 hrs in presence of D-luciferin by luminescence based SpectraMax M5 microplate reader analysis; format: functional
In short: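 Luciferase-expressing GL261 cells were seeded at 3 × 10^3/well, then dosed 24 h later for 72 h in supplemented DMEM with 0.1% DMSO final. Medium was replaced with D-luciferin (150 µg/mL in complete medium) for 15 min at 37 °C, and luminescence was read on a plate reader and normalised to control. ≥3 experiments, ≥4 replicates.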

GL261 [6] = test: Induction of apoptosis in mouse GL261 cells transfected with luciferase gene assessed as increase in caspase 3/7 activation at 128 uM incubated for 72 hrs by laser scanning imaging analysis; format: functional, cell-based; in short: as §1
Astrocyte [7] = test: Cytotoxicity against mouse astrocyte cells assessed as reduction in cell index at 128 uM incubated for 72 hrs by xCELLigence real time cell analyser method relative to control; format: toxicity, cell-based; design: scale not given: the % may be the effect or the level left; in short: as §2
BXPC-3 [8] = test: Cytotoxicity against human BXPC-3 cells assessed as reduction in cell viability at 128 uM incubated for 72 hrs by CyQUANT assay; format: functional, cell-based; in short: as §3
BXPC-3 [9] = test: Induction of apoptosis in human BXPC-3 cells assessed as fold increase in caspase 3/7 activation at 128 uM incubated for 72 hrs by laser scanning imaging analysis; format: functional; in short: as §1
Astrocyte [10] = test: Cytotoxicity against mouse astrocyte cells assessed as reduction in cell index at 128 uM measured after 4 hrs by xCELLigence real time cell analyser method; format: toxicity, cell-based; in short: as §2
BXPC-3 [11] = test: Antiproliferative activity against human BXPC-3 cells assessed as reduction in cell index at 128 uM incubated for 72 hrs by xCELLigence real time cell analyser method relative to control; format: functional; design: scale not given: the % may be the effect or the level left; in short: as §2
BXPC-3 [12] = test: Cytotoxicity against human BXPC-3 cells assessed as reduction in cell viability at 128 uM incubated for 72 hrs by CyQUANT assay relative to control; format: functional; in short: as §3
BXPC-3 [13] = test: Antiproliferative activity against human BXPC-3 cells assessed as reduction in cell index at 256 uM incubated for 72 hrs by xCELLigence real time cell analyser method; format: functional, cell-based
In short: (§4)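 Cells seeded on E16 xCELLigence plates (BxPC3 5 × 10^3/well; GL261-Luc and primary astrocytes 3 × 10^3/well), treated after 24 h in supplemented DMEM with 0.1% DMSO final. Impedance cell index read hourly for 72 h, normalised to control (100% viability). At least three independent experiments, two replicates each; ANOVA with Dunnett's test.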

GL261 [14] = test: Antiproliferative activity against mouse GL261 cells transfected with luciferase gene assessed as reduction in cell index at 256 uM incubated for 72 hrs by xCELLigence real time cell analyser method; format: functional, cell-based; in short: as §4
GL261 [15] = test: Induction of apoptosis in mouse GL261 cells transfected with luciferase gene assessed as increase in caspase 3/7 activation at 256 uM incubated for 72 hrs by laser scanning imaging analysis; format: functional, cell-based
In short: (§5)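 BxPC3 (5 × 10^3/well) or GL261-Luc (3 × 10^3/well) exposed 24 h post-plating for 72 h, 0.1% DMSO final. CellEvent caspase-3/7 green reagent 1 h at 37 °C; whole-well fluorescence imaged (Ex 488/Em 520 nm). Cells then fixed, permeabilised, blocked and stained with CellTag 700 (Ex 685/Em 720 nm); caspase signal normalised to cell number, expressed as fold over control. At least three experiments, at least four replicates each.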

Astrocyte [16] = test: Cytotoxicity against mouse astrocyte cells assessed as reduction in cell viability at 256 uM incubated for 72 hrs by CyQUANT assay; format: toxicity, cell-based
In short: (§6)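 BxPC3 (5 × 10^3/well) or primary C57BL/6 male mouse astrocytes (>90% GFAP-positive; 3 × 10^3/well) treated 24 h after plating for 72 h, 0.1% DMSO final. Stained 1 h at 37 °C with CyQUANT Direct nucleic acid stain plus background suppressor in HBSS; whole-well fluorescence imaged (Ex 488/Em 520 nm), normalised to control. At least three experiments, at least four replicates each.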

BXPC-3 [17] = test: Induction of apoptosis in human BXPC-3 cells assessed as increase in caspase 3/7 activation at 256 uM incubated for 72 hrs by laser scanning imaging analysis; format: functional, cell-based; in short: as §5
BXPC-3 [18] = test: Cytotoxicity against human BXPC-3 cells assessed as reduction in cell viability at 256 uM incubated for 72 hrs by CyQUANT assay; format: functional, cell-based; in short: as §6
GL261 [19] = test: Antiproliferative activity against mouse GL261 cells transfected with luciferase gene assessed as reduction in ATP release at 256 uM incubated for 72 hrs in presence of D-luciferin by luminescence based SpectraMax M5 microplate reader analysis; format: functional, cell-based
In short: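 Luciferase-expressing GL261-Luc seeded at 3 × 10^3/well in DMEM with 10% FBS; 24 h later exposed to compounds with 0.1% DMSO final for 72 h. Medium replaced by D-luciferin 150 μg mL-1 in complete medium, 15 min at 37 °C; luminescence read on plate reader, normalised to control. At least three experiments, at least four replicates each.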

Astrocyte [20] = test: Cytotoxicity against mouse astrocyte cells assessed as reduction in cell index at 256 uM incubated for 72 hrs by xCELLigence real time cell analyser method relative to control; format: toxicity, cell-based; design: scale not given: the % may be the effect or the level left; in short: as §4
GL261 [21] = test: Induction of apoptosis in mouse GL261 cells transfected with luciferase gene assessed as fold increase in caspase 3/7 activation at 128 uM incubated for 72 hrs by laser scanning imaging analysis; format: functional; in short: as §5

| Structure (SMILES) | Activity (BXPC-3 [1]) | Activity (GL261 [2]) | Activity (Astrocyte [3]) | Activity (BXPC-3 [4]) | Activity (GL261 [5]) | Activity (GL261 [6]) | Activity (Astrocyte [7]) | Activity (BXPC-3 [8]) | fold change (FC) (BXPC-3 [9]) | Activity (Astrocyte [10]) | Activity (BXPC-3 [11]) | Activity (BXPC-3 [12]) | Activity (BXPC-3 [13]) | Activity (GL261 [14]) | Activity (GL261 [15]) | Activity (Astrocyte [16]) | Activity (BXPC-3 [17]) | Activity (BXPC-3 [18]) | Activity (GL261 [19]) | Activity (Astrocyte [20]) | also measured |
| --- | --- | --- | --- | --- | --- | --- | --- | --- | --- | --- | --- | --- | --- | --- | --- | --- | --- | --- | --- | --- | --- |
| Oc1ccccc1 [PHENOL] | inactive | inactive | 8% | inactive | inactive | inactive | 11% | inactive |  |  |  |  |  |  |  |  |  |  |  |  |  |
| Oc1ccc2ccccc2c1 [BETANAPHTHOL] |  |  | 29% |  | 39% |  | 46% |  | 8.1 | Toxic | 94% | 90% |  |  |  |  |  |  |  |  |  |
| C[C@H](N)C(=O)OCc1ccccc1 |  |  |  |  |  |  |  |  |  |  |  |  | inactive | inactive | inactive | 8% | inactive | inactive | inactive | 11% |  |
| Oc1cccc2ccccc12 [1-NAPHTHOL] |  |  | 29% |  | 53% |  |  |  | 2.2 | Toxic | 51% | 53% |  |  |  |  |  |  |  |  | fold change (FC) (GL261 [21]): 2 |
| CC(C)OC(=O)[C@H](C)N |  |  |  |  |  |  |  |  |  |  |  |  | inactive | inactive | inactive | 12% | inactive | inactive | inactive | 11% |  |
| OCc1ccccc1O [SALICYL ALCOHOL] | inactive | inactive | 22% | inactive | inactive | inactive | 11% | inactive |  |  |  |  |  |  |  |  |  |  |  |  |  |

Reference: ChEMBL document CHEMBL5537213, “Cytotoxicity of phosphoramidate, bis-amidate and cycloSal prodrug metabolites against tumour and normal cells” (RSC Med Chem, 2024)
